Results taken from ChEMBL document CHEMBL1144153, “Conjugates of the fungal cytotoxin illudin M with improved tumour specificity” (Bioorg Med Chem, 2008).
The source made the active and inactive calls. The calls are words filed in the database; no cut-off is given here.

Legend:
PANC-1 [1] = assay: Cytotoxicity against human PANC1 cells up to 10 uM by trypan blue exclusion assay; assay type: functional, cell-based
Procedure, shortened: (§1)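 Cells grown in RPMI-1640 with 10% FCS, penicillin and streptomycin at 37 °C, 5% CO2. Exposed to 0.01–10 µM for up to 120 h (24–120 h time course). Harvested, stained with Trypan blue, and unstained cells counted in a Neubauer chamber. Counts expressed relative to untreated controls (100%). Means of three independent experiments.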

HFF = assay: Induction of apoptosis in HFF cells assessed as sub-diploid DNA content at 1 uM after 120 hrs by FACS relative to control; assay type: cell-based; details: human
Procedure, shortened: (§2)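 Panc-1 and HT-29 cells (RPMI-1640) or foreskin fibroblasts (DMEM), 10% FCS, 37 °C, were compound-treated. Supernatants were pooled with PBS-washed, trypsinised cells, then lysed in hypotonic 0.1% sodium citrate / 0.1% Triton X-100 with 50 µg/mL propidium iodide. Flow cytometry scored the sub-diploid nuclear fraction as apoptotic, relative to untreated controls. Means of three independent experiments.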

[2] = Cytotoxicity against HFF cells assessed as viable cells at 1 uM after 120 hrs by trypan blue exclusion assay relative to control; assay type: cell-based; details: human, read-out: Activity
Procedure, shortened: (§3)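 Panc-1 and HT-29 cells were grown in RPMI-1640, and foreskin fibroblasts in DMEM, each with 10% FCS plus penicillin/streptomycin at 37 °C and 5% CO2. Cells were exposed to compound (0.01–10 µM range) for up to 120 h, harvested and stained with Trypan blue. Unstained cells were counted in a Neubauer chamber relative to untreated controls (100%). Means of three independent experiments ± SD.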

HT-29 [3] = assay: Cytotoxicity against human HT-29 cells up to 10 uM by trypan blue exclusion assay; assay type: functional, cell-based; procedure, shortened: as §1
[4] = Cytotoxicity against HFF cells assessed as viable cells at 1 uM after 48 hrs by trypan blue exclusion assay relative to control; assay type: cell-based; details: human, read-out: Activity; procedure, shortened: as §3
HT-29 [5] = assay: Induction of apoptosis in human HT-29 cells assessed as sub-diploid DNA content at 1 uM after 120 hrs by FACS relative to control; assay type: functional; procedure, shortened: as §2
HT-29 [6] = assay: Induction of apoptosis in human HT-29 cells assessed as sub-diploid DNA content at 1 uM after 96 hrs by FACS relative to control; assay type: functional; procedure, shortened: as §2
PANC-1 [7] = assay: Cytotoxicity against human PANC1 cells assessed as viable cells at 1 uM after 120 hrs by trypan blue exclusion assay relative to control; assay type: functional; details: PANC-1, 120 h, read-out: Activity; procedure, shortened: as §3
HT-29 [8] = assay: Cytotoxicity against human HT-29 cells assessed as viable cells at 1 uM after 120 hrs by trypan blue exclusion assay relative to control; assay type: functional; details: HT-29, 120 h, read-out: Activity; procedure, shortened: as §3
PANC-1 [9] = assay: Induction of apoptosis in human PANC1 cells assessed as sub-diploid DNA content at 1 uM after 96 hrs by FACS relative to control; assay type: functional; procedure, shortened: as §2
PANC-1 [10] = assay: Induction of apoptosis in human PANC1 cells assessed as sub-diploid DNA content at 1 uM after 120 hrs by FACS relative to control; assay type: functional; procedure, shortened: as §2
HT-29 [11] = assay: Cytotoxicity against human HT-29 cells assessed as viable cells at 1 uM after 48 hrs by trypan blue exclusion assay relative to control; assay type: functional; details: HT-29, 48 h, read-out: Activity; procedure, shortened: as §3
PANC-1 [12] = assay: Cytotoxicity against human PANC1 cells assessed as viable cells at 1 uM after 48 hrs by trypan blue exclusion assay relative to control; assay type: functional; details: PANC-1, 48 h, read-out: Activity; procedure, shortened: as §3
PANC-1 [13] = assay: Induction of apoptosis in human PANC1 cells assessed as sub-diploid DNA content at 0.1 uM by FACS; assay type: functional, cell-based; procedure, shortened: as §2
MCF7 = assay: Antiproliferative activity against human MCF7 cells at 1 to 10 uM after 24 to 48 hrs by MTT assay; assay type: functional
MDA-MB-231 = assay: Antiproliferative activity against human MDA-MB-231 cells at 1 to 10 uM after 24 to 48 hrs by MTT assay; assay type: functional

SMILES	Activity (PANC-1 [1])	Activity (HFF) [%]	viability at 120 h, 1 µM [2] [%]	Activity (HT-29 [3])	viability at 48 h, 1 µM [4] [%]	Activity (HT-29 [5]) [%]	Activity (HT-29 [6]) [%]	viability at 1 µM (PANC-1 [7]) [%]	viability at 1 µM (HT-29 [8]) [%]	Activity (PANC-1 [9]) [%]	Activity (PANC-1 [10]) [%]	viability at 1 µM (HT-29 [11]) [%]	viability at 1 µM (PANC-1 [12]) [%]	Activity (PANC-1 [13])	Activity (MCF7) [%]	Activity (MDA-MB-231) [%]
CC1=C2C(=CC(C)(C)[C@@H]2OC(=O)c2ccc(-c3ccc(C(=O)O[C@@H]4C5=C(C)C6(CC6)[C@@](C)(O)C(=O)C5=CC4(C)C)cn3)nc2)C(=O)[C@](C)(O)C12CC2	Active	14.3	47.8	Active	62											
CC1=C2C(=CC(C)(C)[C@@H]2OC(=O)CCCc2ccc(N(CCCl)CCCl)cc2)C(=O)[C@](C)(O)C12CC2		9.5	47.5			6	<10	20	42.7	<10	36.8					
CC1=C2C(=CC(C)(C)[C@@H]2OC(=O)C2C3CCC(O3)C2C(=O)O[C@@H]2C3=C(C)C4(CC4)[C@@](C)(O)C(=O)C3=CC2(C)C)C(=O)[C@](C)(O)C12CC2 (stereo partly drawn) [BIS(ILLUDINYL M) ENDOTHALLATE]	Active	33.1	49.3	Active		52.9		6.4	3		74	26	33			
CC/C=C\C/C=C\C/C=C\C/C=C\C/C=C\C/C=C\CCC(=O)O[C@@H]1C2=C(C)C3(CC3)[C@@](C)(O)C(=O)C2=CC1(C)C [DOCOSAHEXAENOYL ILLUDIN M]		4.4	80			1.9	<10	103	111	<10	2.6					
CC1=C2C(=CC(C)(C)[C@@H]2O)C(=O)[C@](C)(O)C12CC2 [ILLUDIN M]		88.9	28.1		39	47.9		12.3	3.8		86	26	42	Active		
CC1=C(CO)C2=C(C)C3(CC3)[C@@](C)(O)C(=O)C2=C1 [IROFULVEN]															70	70
